Test results taken from publication PMC10842602 (Bioorganic & medicinal chemistry, 2023).

Target: T1, WT human SLACK (Homo sapiens, UniProt Q5JUK3)
T1 sequence (Q5JUK3 1-1235 isoform Q5JUK3-3): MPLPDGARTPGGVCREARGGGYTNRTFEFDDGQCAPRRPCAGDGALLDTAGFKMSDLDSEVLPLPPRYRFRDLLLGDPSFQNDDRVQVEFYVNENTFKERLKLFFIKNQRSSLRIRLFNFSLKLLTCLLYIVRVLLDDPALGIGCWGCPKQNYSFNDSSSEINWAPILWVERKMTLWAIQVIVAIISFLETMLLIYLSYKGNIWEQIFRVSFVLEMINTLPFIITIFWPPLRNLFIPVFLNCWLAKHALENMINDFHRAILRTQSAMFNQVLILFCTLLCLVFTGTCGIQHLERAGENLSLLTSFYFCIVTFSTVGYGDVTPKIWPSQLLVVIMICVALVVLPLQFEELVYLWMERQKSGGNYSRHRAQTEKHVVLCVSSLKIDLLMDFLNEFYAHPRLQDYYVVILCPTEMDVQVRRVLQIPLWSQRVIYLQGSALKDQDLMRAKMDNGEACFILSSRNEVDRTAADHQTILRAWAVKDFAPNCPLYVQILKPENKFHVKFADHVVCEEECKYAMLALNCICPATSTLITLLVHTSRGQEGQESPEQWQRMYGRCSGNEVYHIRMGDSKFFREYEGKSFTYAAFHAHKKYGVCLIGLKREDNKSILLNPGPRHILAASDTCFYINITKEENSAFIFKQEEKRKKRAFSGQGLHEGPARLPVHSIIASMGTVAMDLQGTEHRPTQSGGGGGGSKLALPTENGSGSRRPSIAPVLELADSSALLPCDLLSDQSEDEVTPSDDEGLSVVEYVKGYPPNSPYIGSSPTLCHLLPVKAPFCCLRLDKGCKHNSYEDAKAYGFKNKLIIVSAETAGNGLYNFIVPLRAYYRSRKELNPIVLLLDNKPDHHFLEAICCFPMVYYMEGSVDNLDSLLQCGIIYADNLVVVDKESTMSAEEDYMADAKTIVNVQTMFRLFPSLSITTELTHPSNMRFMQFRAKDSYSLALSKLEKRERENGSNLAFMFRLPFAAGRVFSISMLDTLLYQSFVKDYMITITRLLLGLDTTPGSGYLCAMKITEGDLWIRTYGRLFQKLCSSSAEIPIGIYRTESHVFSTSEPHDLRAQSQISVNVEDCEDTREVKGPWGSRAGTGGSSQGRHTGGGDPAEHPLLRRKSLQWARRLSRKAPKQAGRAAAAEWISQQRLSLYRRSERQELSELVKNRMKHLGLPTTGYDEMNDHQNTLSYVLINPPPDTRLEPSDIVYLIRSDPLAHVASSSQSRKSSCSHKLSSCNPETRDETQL
Experiment: Tl+ flux assay in HEK-293 cells stably expressing WT human SLACK
Assay type: cell-based
Conditions: for IC50 / EC50: CRC; for Mode: Tl+ flux, HEK-293 cells expressing WT SLACK
How it was run: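 Stably transfected HEK-293 cells expressing wild-type human SLACK; thallium flux read-out. IC50 or EC50 taken from concentration-response curves, and each compound classed as inhibitor, activator or not active. Efficacy is the response amplitude at 30 μM test compound, as a percentage of the maximum response to a reference SLACK inhibitor (for inhibitors) or loxapine (for activators).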

[1] = IC50 for compounds of mode Inh (also cells printed Inactive)

SMILES	IC50 / EC50 (EC50 for compounds of mode Act) [µM]	IC50 / EC50 [1]	Mode
CCOc1ccccc1S(=O)(=O)N1CC(c2nc(-c3ccccc3C)no2)C1 [Compound 50, 5-(1-((2-Ethoxyphenyl)sulfonyl)azetidin-3-yl)-3-(o-tolyl)-1,2,4-oxadiazole]	>10		
CCOc1ccccc1S(=O)(=O)N1CC[C@@H](c2nc(-c3ccc(F)cc3)no2)C1 [Compound 74]		>10 µM	
CCOc1ccccc1S(=O)(=O)N1CC(c2nc(-c3cccc(OC)c3)no2)C1 [Compound 54, 5-(1-((2-Ethoxyphenyl)sulfonyl)azetidin-3-yl)-3-(3-methoxyphenyl)-1,2,4-oxadiazole]	>10		
O=S(=O)(c1ccc(C(F)(F)F)cc1)N1CC(c2nc(-c3ccsc3)no2)C1 [Compound 19, 3-(Thiophen-3-yl)-5-(1-((4-(trifluoromethyl)phenyl)sulfonyl)azetidin-3-yl)-1,2,4-oxadiazole]		Inactive	Inactive
O=S(=O)(c1ccccc1C(F)(F)F)N1CC(c2nc(-c3ccsc3)no2)C1 [Compound 17, 3-(Thiophen-3-yl)-5-(1-((2-(trifluoromethyl)phenyl)sulfonyl)azetidin-3-yl)-1,2,4-oxadiazole]	6.0		
O=S(=O)(c1cccc(Cl)c1)N1CC(c2nc(-c3ccsc3)no2)C1 [Compound 15, 5-(1-((3-Chlorophenyl)sulfonyl)azetidin-3-yl)-3-(thiophen-3-yl)-1,2,4-oxadiazole]		Inactive	Inactive
CCOc1ccccc1S(=O)(=O)N1CC[C@H](c2nc(-c3ccc(F)cc3)no2)C1 [Compound 75]		>10 µM	
O=S(=O)(c1ccccc1N1CCCC1)N1CC(c2nc(-c3ccc(F)cc3)no2)C1 [Compound 117, 3-(4-Fluorophenyl)-5-(1-((2-(pyrrolidin-1-yl)phenyl)sulfonyl)azetidin-3-yl)-1,2,4-oxadiazole]		8.9 µM	
CCOc1ccccc1S(=O)(=O)N1CC(c2nc(-c3ccc(F)cc3)c[nH]2)C1 [Compound 99]	4.1		
CCOc1ccccc1S(=O)(=O)N1CC(c2nc(-c3ccccc3Cl)no2)C1 [Compound 44, 3-(2-Chlorophenyl)-5-(1-((2-ethoxyphenyl)sulfonyl)azetidin-3-yl)-1,2,4-oxadiazole]		8.0 µM	
CCOc1ccccc1S(=O)(=O)N1CC(c2nc(-c3ccccn3)no2)C1 [Compound 64, 5-(1-((2-Ethoxyphenyl)sulfonyl)azetidin-3-yl)-3-(pyridin-2-yl)-1,2,4-oxadiazole]		Inactive	Inactive
O=S(=O)(c1ccccc1F)N1CC(c2nc(-c3ccsc3)no2)C1 [Compound 11, 5-(1-((2-Fluorophenyl)sulfonyl)azetidin-3-yl)-3-(thiophen-3-yl)-1,2,4-oxadiazole]	4.8		
CCOc1ccccc1S(=O)(=O)c1ccc(-c2nc(-c3ccc(F)cc3)no2)cc1 [Compound 77]		Inactive	Inactive
O=S(=O)(c1cccn2ncnc12)N1CC(c2nc(-c3ccc(F)cc3)no2)C1 [Compound 129]	>10		
CCOc1ccccc1S(=O)(=O)N1CC(c2nc(-c3cccc(Cl)c3)no2)C1 [Compound 45, 3-(3-Chlorophenyl)-5-(1-((2-ethoxyphenyl)sulfonyl)azetidin-3-yl)-1,2,4-oxadiazole]		Inactive	Inactive
CCOc1ccccc1S(=O)(=O)[C@H]1C[C@H](c2nc(-c3ccc(F)cc3)no2)C1 [Compound 73b]		>10 µM	
CCOc1ccccc1S(=O)(=O)[C@H]1C[C@@H](c2nc(-c3ccc(F)cc3)no2)C1 [Compound 73a]		Inactive	Inactive
O=S(=O)(c1cccc2ccoc12)N1CC(c2nc(-c3ccc(F)cc3)no2)C1 [Compound 120, 5-(1-(Benzofuran-7-ylsulfonyl)azetidin-3-yl)-3-(4-fluorophenyl)-1,2,4-oxadiazole]	2.3		
O=S(=O)(c1cccn2ccnc12)N1CC(c2nc(-c3ccc(F)cc3)no2)C1 [Compound 125]	>10		
O=S(=O)(c1ccccc1OC1CCCC1)N1CC(c2nc(-c3ccc(F)cc3)no2)C1 [Compound 116, 5-(1-((2-(cyclopentyloxy)phenyl)sulfonyl)azetidin-3-yl)-3-(4-fluorophenyl)-1,2,4-oxadiazole]		5.8 µM	

SMILES	IC50 / EC50 (EC50 for compounds of mode Act) [µM]	IC50 / EC50 [1]	Mode
CCOc1ccccc1S(=O)(=O)N1CC(c2noc(-c3ccc(F)cc3)n2)C1 [Compound 101]		>10 µM	
CCOc1ccccc1C(C)N1CC(c2nc(-c3ccsc3)no2)C1 (centres unmarked) [Compound 32]	>10		
CCOc1ccccc1S(=O)(=O)N1CC(c2cc(-c3ccc(F)cc3)n[nH]2)C1 [Compound 103]	>10		
CCCCOc1ccccc1S(=O)(=O)N1CC(c2nc(-c3ccsc3)no2)C1 [Compound 28, 5-(1-((2-Butoxyphenyl)sulfonyl)azetidin-3-yl)-3-(thiophen-3-yl)-1,2,4-oxadiazole]		Inactive	Inactive
Cc1ccc(S(=O)(=O)N2CC(c3nc(-c4ccsc4)no3)C2)cc1 [Compound 22, 3-(Thiophen-3-yl)-5-(1-tosylazetidin-3-yl)-1,2,4-oxadiazole]		Inactive	Inactive
CCOc1ccccc1S(=O)(=O)N1CC(c2nc(-c3ccc(F)cc3)cn2C)C1 [Compound 100]		>10 µM	
O=S(=O)(c1ccccc1Cl)N1CC(c2nc(-c3ccsc3)no2)C1 [Compound 14, 5-(1-((2-Chlorophenyl)sulfonyl)azetidin-3-yl)-3-(thiophen-3-yl)-1,2,4-oxadiazole]	7.5		
CCOc1ccccc1S(=O)(=O)N1CC(c2nc(-c3cccc(F)c3)no2)C1 [Compound 42, 5-(1-((2-Ethoxyphenyl)sulfonyl)azetidin-3-yl)-3-(3-fluorophenyl)-1,2,4-oxadiazole]		Inactive	Inactive
O=S(=O)(c1cccc(F)c1)N1CC(c2nc(-c3ccsc3)no2)C1 [Compound 12, 5-(1-((3-Fluorophenyl)sulfonyl)azetidin-3-yl)-3-(thiophen-3-yl)-1,2,4-oxadiazole]	>10		
CCOc1ccccc1NC(=O)N1CC(c2nc(-c3ccsc3)no2)C1 [Compound 35]	>10		
CCOc1ncccc1S(=O)(=O)N1CC(c2nc(-c3ccc(F)cc3)no2)C1 [Compound 111]		>10 µM	
CCOc1ccccc1OC(=O)N1CC(c2nc(-c3ccsc3)no2)C1 [Compound 36]	>10		
Cc1nc2c(S(=O)(=O)N3CC(c4nc(-c5ccc(F)cc5)no4)C3)cccn2n1 [Compound 130]	>10		
CCOc1ccccc1S(=O)(=O)N1CC(F)(c2nc(-c3ccc(F)cc3)no2)C1 [Compound 70]		9.2 µM	
CCOc1ccccc1CN1CC(c2nc(-c3ccsc3)no2)C1 [Compound 31]	>10		
CCOc1ccccc1S(=O)(=O)N1CC(c2nc(-c3cccnc3)no2)C1 [Compound 65, 5-(1-((2-Ethoxyphenyl)sulfonyl)azetidin-3-yl)-3-(pyridin-3-yl)-1,2,4-oxadiazole]		Inactive	Inactive
COc1cccc(S(=O)(=O)N2CC(c3nc(-c4ccsc4)no3)C2)c1 [Compound 24, 5-(1-((3-Methoxyphenyl)sulfonyl)azetidin-3-yl)-3-(thiophen-3-yl)-1,2,4-oxadiazole]		Inactive	Inactive
CCOc1ccccc1S(=O)(=O)N1CC(c2nc(-c3ccccc3C(F)(F)F)no2)C1 [Compound 47, 5-(1-((2-Ethoxyphenyl)sulfonyl)azetidin-3-yl)-3-(2-(trifluoromethyl)phenyl)-1,2,4-oxadiazole]	1.9		
CCOc1ccccc1S(=O)(=O)N1CC(c2nc(-c3cccc(C)c3)no2)C1 [Compound 51, 5-(1-((2-Ethoxyphenyl)sulfonyl)azetidin-3-yl)-3-(m-tolyl)-1,2,4-oxadiazole]		>10 µM	
